This passage reports IC50, viability and Activity results from ChEMBL document CHEMBL3120071, “Biologically active eremophilane-type sesquiterpenes from Camarops sp., an endophytic fungus isolated from Alibertia macrophylla” (J Nat Prod, 2014).

Data set [1] can be described thus: Antioxidant activity […] assessed as […] HOCl scavenging activity by spectrophotometry. The class given is functional. The method in brief: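 Cell-free HOCl scavenging. HOCl was made by diluting commercial bleach and quantified at 292 nm (ε = 350 mol−1 cm−1). It reacts with taurine to give taurine chloramine, which oxidizes TMB. Absorbance was read at 655 nm, with quercetin as the positive control.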

For data set [2], the target named is T1, Myeloperoxidase (Homo sapiens, UniProt P05164).
T1 sequence (P05164 whole entry): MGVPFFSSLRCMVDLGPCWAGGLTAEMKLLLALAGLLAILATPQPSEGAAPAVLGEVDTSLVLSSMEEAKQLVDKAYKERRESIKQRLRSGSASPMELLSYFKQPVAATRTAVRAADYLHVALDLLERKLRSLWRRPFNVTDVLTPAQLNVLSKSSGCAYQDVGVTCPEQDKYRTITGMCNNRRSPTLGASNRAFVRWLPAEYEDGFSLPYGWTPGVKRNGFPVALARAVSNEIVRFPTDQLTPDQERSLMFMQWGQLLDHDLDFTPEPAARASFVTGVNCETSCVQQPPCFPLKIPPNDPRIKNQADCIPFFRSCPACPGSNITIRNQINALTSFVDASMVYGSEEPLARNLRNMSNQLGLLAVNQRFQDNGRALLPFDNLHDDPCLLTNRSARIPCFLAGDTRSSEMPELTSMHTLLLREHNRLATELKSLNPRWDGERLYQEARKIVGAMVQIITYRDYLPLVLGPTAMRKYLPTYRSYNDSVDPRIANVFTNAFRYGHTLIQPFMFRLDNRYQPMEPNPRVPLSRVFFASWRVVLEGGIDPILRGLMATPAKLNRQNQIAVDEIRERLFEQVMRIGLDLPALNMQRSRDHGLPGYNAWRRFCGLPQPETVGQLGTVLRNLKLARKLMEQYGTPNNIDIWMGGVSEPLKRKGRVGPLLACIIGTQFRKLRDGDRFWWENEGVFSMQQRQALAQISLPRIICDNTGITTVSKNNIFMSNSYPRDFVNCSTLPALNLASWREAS
Put plainly: Inhibition of myeloperoxidase (unknown origin) using HOCl/taurine as substrate assessed as inhibition of taurine chloramine production by spectrophotometry. The class given is single protein. The procedure, abridged: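 MPO, quantified by absorbance at 430 nm (ε = 89 000 mol−1 cm−1 per heme), chlorinating activity was measured. The HOCl produced reacts with taurine to give taurine chloramine, which oxidizes TMB to a blue product read at 655 nm. 5-Fluorotryptamine was the positive control.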

Data set [3] in a line: Cytotoxicity against human neutrophils assessed as cell viability at 10 uM by trypan blue exclusion assay. The format is functional. The following applies: Neutrophil, read-out: Activity. The method in brief:
(§1)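 Human neutrophil viability was assessed by trypan blue exclusion after compound exposure at up to 100 μM for up to 60 min, including 10 μM, the concentration used in the respiratory burst studies.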

The nature of data set [4]: Cytotoxicity against human neutrophils at < 100 uM after 60 mins by trypan blue exclusion assay. The following applies: neutrophil, 1 h. The format is cell-based. The procedure, abridged: as §1
Data set [5] can be described thus: (§2) Antioxidant activity in human neutrophils assessed as inhibition of oxidative burst-induced ROS production by chemiluminescence assay. The following applies: Neutrophil. The class given is functional, cell-based. The procedure, abridged:
(§3)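 Human neutrophils were isolated and the respiratory burst was stimulated. Total ROS were measured by luminol-enhanced chemiluminescence (LumCL). DMSO replaced compound in the blanks, taken as 100%. Quercetin and apocynin served as positive controls, and IC50 was taken from concentration–response data.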

Data set [6] has as its system Neutrophil. The description is as §2. The format is functional, cell-based. The method in brief: as §3
A short description of data set [7]: Antioxidant activity […] assessed as xanthine/xanthine oxidase-induced ROS scavenging activity by WST-1 assay. The format is functional. The procedure, abridged: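 Superoxide was generated by xanthine/xanthine oxidase and detected as reduction of the tetrazolium salt WST-1 to a soluble formazan (modified Tan and Berridge method). Quercetin was the positive control.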

A word on the IC50: it is the point on the concentration scale where inhibition reaches its midpoint.

`CCC(C)CC(C)CC(O)(CO)C(=O)O[C@@H]1CC[C@H](C)[C@@]2(C)C=C([C@H](C)CO)C(=O)C=C12` (stereo not given in full): the IC50 is above 100 µM in data set [1], above 100 µM in data set [2], 5.9 µM in data set [5] and above 100 µM in data set [7]. Moreover, the viability at 10 µM in data set [3] was above 98%. For the same compound, the Activity entry in data set [4] is “Non-toxic”; in data set [6], “Dose-dependent effect”.

For the compound `CCC(C)CC(C)CC(O)(CO)C(=O)O[C@@H]1CC[C@H](C)[C@@]2(C)C=C([C@@H](C)CO)C(=O)C=C12` (stereo not given in full), the IC50 in data set [1] is above 100 µM; in data set [2], above 100 µM; in data set [5], 4.17 µM; in data set [7] it was above 100 µM. In data set [3], the viability at 10 µM was above 98%. The Activity entry in data set [4] was “Non-toxic”; in data set [6] it was “Dose-dependent effect”.

For the compound `C=C(CO)[C@@]12O[C@@H]1[C@@]1(C)C(=CC2=O)[C@H](OC(=O)C(C)CC(C)CC(C)CC)CC[C@@H]1C` (stereo not given in full) [XYLARENONE C], the IC50 in data set [1] is above 100 µM; in data set [2], above 100 µM; in data set [5], 6.13 µM; in data set [7] it was above 100 µM. Also, the viability at 10 µM in data set [3] was above 98%. The Activity result in data set [4] is “Non-toxic”; in data set [6], “Dose-dependent effect”.

Turning to `COc1cc(C(C)=O)ccc1O` [APOCYNIN], the IC50 in data set [5] came out at 3.9 µM.

Turning to `C=C(CO)[C@@]12O[C@@H]1[C@@]1(C)C(=CC2=O)[C@H](OC(=O)C(O)(CO)CC(C)CC(C)CC)CC[C@@H]1C` (stereo not given in full) [XYLARENONE D], the IC50 in data set [1] was above 100 µM; in data set [2], above 100 µM; in data set [5] it was 5.73 µM; in data set [7], above 100 µM. The viability at 10 µM in data set [3] was above 98%. Besides, the figures for the Activity entry in data set [4] and in data set [6] were “Non-toxic” and “Dose-dependent effect”, respectively.

Consider `O=c1c(O)c(-c2ccc(O)c(O)c2)oc2cc(O)cc(O)c12` [QUERCETIN], for which, in data set [5], the IC50 turned out to be 4.86 µM.
